The source made the active and inactive calls. No cut-off for these calls is given here.
target: Tubulin (Bos taurus, UniProt Q6B856+Q862L2+Q862F3); test: Inhibition of tubulin polymerization in bovine brain by tubulin assembly assay; conditions: not given
Procedure, shortened: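 Purified bovine brain tubulin (10 µM) in glutamate buffer was preincubated with a concentration range of compound at 30 °C, then cooled to 0 °C. GTP was added, the mixture rewarmed to 30 °C and assembly followed by turbidity.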

Which IC50 does the source give for COc1cc(C(=O)c2cc(-c3ccc(C)cc3)sc2N)cc(OC)c1OC here?
Its IC50 is 1100 nM.

How did the IC50 turn out when COc1cc(C(=O)c2cc(-c3ccccc3)sc2N)cc(OC)c1OC was run?
The IC50 was 1900 nM.

For COc1cccc(-c2cc(C(=O)c3cc(OC)c(OC)c(OC)c3)c(N)s2)c1, which IC50 is on record?
The IC50 was 1700 nM.

COc1ccc(-c2cc(C(=O)c3cc(OC)c(OC)c(OC)c3)c(N)s2)cc1 was tested. Which IC50 did it give?
Its IC50 is 1700 nM.

Which IC50 does the source give for COc1cc(C(=O)c2c(N)sc(-c3ccccc3)c2C)cc(OC)c1OC here?
Its IC50 is 2200 nM.

With COc1cc(C(=O)c2cc(-c3ccc(Cl)cc3)sc2N)cc(OC)c1OC as the compound, how does the IC50 read?
Its IC50 is 980 nM.

Which IC50 does the source give for COc1cc(C(=O)c2cc(-c3ccc(F)cc3)sc2N)cc(OC)c1OC here?
Its IC50 is 1100 nM.

test system: K562; test: Induction of apoptosis in K562 cell line; format: functional, Homo sapiens; conditions: not given

With COc1cc(C(=O)c2cc(-c3ccc(C)cc3)sc2N)cc(OC)c1OC as the compound, how does the Activity read?
The Activity was 20.5%.

Which Activity does the source give for COc1cc(C(=O)c2cc(-c3ccccc3)sc2N)cc(OC)c1OC here?
Its Activity is 87.5%.

Which Activity does the source give for COc1cc(C(=O)c2cc(-c3ccc(F)cc3)sc2N)cc(OC)c1OC here?
Its Activity is 64.5%.

test system: K562; test: Cell cycle arrest in K562 cells at sub-G1 phase cell; format: functional, cell-based; conditions: Homo sapiens
Procedure, shortened: (§1)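 K562 cells cultured with compound at 3 or 10 nM, or at levels giving 50% and 75% growth inhibition, versus untreated cells. Cells (1 × 10⁶) stained with propidium iodide for 30 min. Sub-G1 (DNA-breakage) fraction measured by flow cytometry.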

COc1cc(C(=O)c2cc(-c3ccc(C)cc3)sc2N)cc(OC)c1OC was tested. Which Activity did it give?
Its Activity is “Active”.

With COc1cc(C(=O)c2cc(-c3ccccc3)sc2N)cc(OC)c1OC as the compound, how does the Activity read?
Its Activity is “Active”.

For COc1cc(C(=O)c2cc(-c3ccc(F)cc3)sc2N)cc(OC)c1OC, which Activity is on record?
The Activity was “Active”.

test system: K562; test: Cell cycle arrest in K562 cells at sub-G1 phase cell at 3 nM; format: functional, cell-based; conditions: Homo sapiens; procedure, shortened: as §1

COc1cc(C(=O)c2cc(-c3ccccc3)sc2N)cc(OC)c1OC was tested. Which Activity did it give?
Its Activity is “Active”.

test system: K562; test: Cell cycle arrest in K562 cells at sub-G1 phase cell at 10 nM; format: functional, cell-based; conditions: Homo sapiens; procedure, shortened: as §1

COc1cc(C(=O)c2cc(-c3ccccc3)sc2N)cc(OC)c1OC was tested. Which Activity did it give?
Its Activity is “Active”.

test system: K562; test: Cell cycle arrest in K562 cells at G2/M phase; format: functional, cell-based; conditions: Homo sapiens
Procedure, shortened: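 K562 cells cultured 24 h with compound at concentrations giving 25%, 50% and 75% growth inhibition, or without compound. Cells (1 × 10⁶) stained with propidium iodide for 30 min and analysed by flow cytometry for G1, S, G2/M and sub-G1 fractions. DMSO vehicle.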

Which Activity does the source give for COc1cc(C(=O)c2cc(-c3ccc(F)cc3)sc2N)cc(OC)c1OC here?
The Activity was “Dose-dependent effect”.

test system: K562; test: Antiproliferative activity against human K562 cell line; format: functional, cell-based; conditions: not given
Procedure, shortened: (§2)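 Exponentially growing cells in RPMI 1640 with 10% fetal calf serum, 2 mM L-glutamine, […], penicillin/streptomycin were exposed to increasing drug concentrations (DMSO stock 1 mg/mL, final DMSO ≤0.01%, matched DMSO controls). Cells counted by Coulter counter after 48 h. IC50 = concentration giving 50% inhibition versus untreated controls. Duplicate cultures per concentration, ≥3 independent experiments, mean ± SE.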

Which IC50 does the source give for COc1cc(C(=O)c2c(N)sc(-c3ccccc3)c2-c2ccccc2)cc(OC)c1OC here?
Its IC50 is 8500 nM.

COc1cc(C(=O)c2cc(-c3ccc(C)cc3)sc2N)cc(OC)c1OC was tested. Which IC50 did it give?
Its IC50 is 4.72 nM.

For COc1cc(C(=O)c2ccsc2N)cc(OC)c1OC, which IC50 is on record?
Its IC50 is 1270 nM.

COc1cc(C(=O)c2cc(-c3ccccc3)sc2N)cc(OC)c1OC was tested. Which IC50 did it give?
Its IC50 is 3.75 nM.

With COc1cc(C(=O)c2cc(-c3ccc(OC)c(OC)c3OC)sc2N)cc(OC)c1OC as the compound, how does the IC50 read?
Its IC50 is 1100 nM.

For CCCCCc1cc(C(=O)c2cc(OC)c(OC)c(OC)c2)c(N)s1, which IC50 is on record?
Its IC50 is 1490 nM.

With COc1ccc(C(=O)c2cc(-c3ccccc3)sc2N)cc1 as the compound, how does the IC50 read?
Its IC50 is 4670 nM.

For COc1cc(C(=O)c2c(C)csc2N)cc(OC)c1OC, which IC50 is on record?
The IC50 was 219 nM.

How did the IC50 turn out when COc1cc(C(=O)c2c(N)sc(C)c2C)cc(OC)c1OC was run?
Its IC50 is 790 nM.

How did the IC50 turn out when COc1cc(C(=O)c2cc(-c3ccc(C(F)(F)F)cc3)sc2N)cc(OC)c1OC was run?
Its IC50 is 70.3 nM.

How did the IC50 turn out when COc1cc(C(=O)c2cc(I)sc2N)cc(OC)c1OC was run?
The IC50 was 342 nM.

How did the IC50 turn out when COc1cccc(-c2cc(C(=O)c3cc(OC)c(OC)c(OC)c3)c(N)s2)c1 was run?
The IC50 was 10.1 nM.

For COc1ccc(-c2cc(C(=O)c3cc(OC)c(OC)c(OC)c3)c(N)s2)cc1, which IC50 is on record?
Its IC50 is 4.47 nM.

Which IC50 does the source give for COc1cc(C(=O)c2cc(-c3ccc(Cl)c(Cl)c3)sc2N)cc(OC)c1OC here?
Its IC50 is 362 nM.

COc1cc(C(=O)c2c(N)sc(-c3ccccc3)c2C)cc(OC)c1OC was tested. Which IC50 did it give?
Its IC50 is 6.42 nM.

With COc1cc(C(=O)c2cc(-c3ccc(Cl)cc3)sc2N)cc(OC)c1OC as the compound, how does the IC50 read?
Its IC50 is 14.7 nM.

Which IC50 does the source give for COc1ccccc1-c1cc(C(=O)c2cc(OC)c(OC)c(OC)c2)c(N)s1 here?
Its IC50 is 7.75 nM.

Which IC50 does the source give for COc1ccc(C(=O)c2cc(-c3ccccc3)sc2N)cc1OC here?
The IC50 was 85.5 nM.

Which IC50 does the source give for COc1cc(C(=O)c2cc(-c3ccc(F)cc3)sc2N)cc(OC)c1OC here?
Its IC50 is 2.82 nM.

For COc1ccc(/C=C\c2cc(OC)c(OC)c(OC)c2)cc1O [COMBRETASTATIN A4], which IC50 is on record?
The IC50 was 3.6 nM.

How did the IC50 turn out when COc1cc(C(=O)c2c(-c3ccccc3)csc2N)cc(OC)c1OC was run?
Its IC50 is over 10000 nM.

CCc1cc(C(=O)c2cc(OC)c(OC)c(OC)c2)c(N)s1 was tested. Which IC50 did it give?
The IC50 was 9000 nM.

How did the IC50 turn out when COc1cc(C(=O)c2cc(Br)sc2N)cc(OC)c1OC was run?
Its IC50 is 1680 nM.

test system: L1210; test: Antiproliferative activity against mouse L1210 cell line; format: functional, cell-based; conditions: not given; procedure, shortened: as §2

For COc1cc(C(=O)c2c(N)sc(-c3ccccc3)c2-c2ccccc2)cc(OC)c1OC, which IC50 is on record?
The IC50 was 6950 nM.

For COc1cc(C(=O)c2cc(-c3ccc(C)cc3)sc2N)cc(OC)c1OC, which IC50 is on record?
Its IC50 is 3.52 nM.

With COc1cc(C(=O)c2ccsc2N)cc(OC)c1OC as the compound, how does the IC50 read?
Its IC50 is 3150 nM.

With COc1cc(C(=O)c2cc(-c3ccccc3)sc2N)cc(OC)c1OC as the compound, how does the IC50 read?
The IC50 was 2.52 nM.

COc1cc(C(=O)c2cc(-c3ccc(OC)c(OC)c3OC)sc2N)cc(OC)c1OC was tested. Which IC50 did it give?
Its IC50 is 1650 nM.

CCCCCc1cc(C(=O)c2cc(OC)c(OC)c(OC)c2)c(N)s1 was tested. Which IC50 did it give?
The IC50 was 1320 nM.

COc1ccc(C(=O)c2cc(-c3ccccc3)sc2N)cc1 was tested. Which IC50 did it give?
The IC50 was over 10000 nM.

COc1cc(C(=O)c2c(C)csc2N)cc(OC)c1OC was tested. Which IC50 did it give?
The IC50 was 262 nM.

COc1cc(C(=O)c2c(N)sc(C)c2C)cc(OC)c1OC was tested. Which IC50 did it give?
Its IC50 is 3900 nM.

Which IC50 does the source give for COc1cc(C(=O)c2cc(-c3ccc(C(F)(F)F)cc3)sc2N)cc(OC)c1OC here?
The IC50 was 73.7 nM.

For COc1cc(C(=O)c2cc(I)sc2N)cc(OC)c1OC, which IC50 is on record?
The IC50 was 1150 nM.

COc1cccc(-c2cc(C(=O)c3cc(OC)c(OC)c(OC)c3)c(N)s2)c1 was tested. Which IC50 did it give?
Its IC50 is 20.8 nM.

With COc1ccc(-c2cc(C(=O)c3cc(OC)c(OC)c(OC)c3)c(N)s2)cc1 as the compound, how does the IC50 read?
The IC50 was 6.52 nM.

How did the IC50 turn out when COc1cc(C(=O)c2cc(-c3ccc(Cl)c(Cl)c3)sc2N)cc(OC)c1OC was run?
Its IC50 is 337 nM.

With COc1cc(C(=O)c2c(N)sc(-c3ccccc3)c2C)cc(OC)c1OC as the compound, how does the IC50 read?
The IC50 was 18.2 nM.

COc1cc(C(=O)c2cc(-c3ccc(Cl)cc3)sc2N)cc(OC)c1OC was tested. Which IC50 did it give?
Its IC50 is 6.96 nM.

Which IC50 does the source give for COc1ccccc1-c1cc(C(=O)c2cc(OC)c(OC)c(OC)c2)c(N)s1 here?
Its IC50 is 9 nM.

With COc1ccc(C(=O)c2cc(-c3ccccc3)sc2N)cc1OC as the compound, how does the IC50 read?
Its IC50 is 537 nM.

With COc1cc(C(=O)c2cc(-c3ccc(F)cc3)sc2N)cc(OC)c1OC as the compound, how does the IC50 read?
Its IC50 is 2.15 nM.

For COc1ccc(/C=C\c2cc(OC)c(OC)c(OC)c2)cc1O [COMBRETASTATIN A4], which IC50 is on record?
Its IC50 is 8.3 nM.

For COc1cc(C(=O)c2c(-c3ccccc3)csc2N)cc(OC)c1OC, which IC50 is on record?
The IC50 was over 10000 nM.

Which IC50 does the source give for CCc1cc(C(=O)c2cc(OC)c(OC)c(OC)c2)c(N)s1 here?
The IC50 was over 10000 nM.

Which IC50 does the source give for COc1cc(C(=O)c2cc(Br)sc2N)cc(OC)c1OC here?
The IC50 was 4250 nM.

test system: Tubulin (Bos taurus); test: Inhibition of [3H]colchicine binding to tubulin at 1 uM; conditions: not given

COc1cc(C(=O)c2cc(-c3ccc(C)cc3)sc2N)cc(OC)c1OC was tested. Which inhibition did it give?
Its inhibition is 71%.

With COc1cc(C(=O)c2cc(-c3ccccc3)sc2N)cc(OC)c1OC as the compound, how does the inhibition read?
The inhibition was 60%.

For COc1cccc(-c2cc(C(=O)c3cc(OC)c(OC)c(OC)c3)c(N)s2)c1, which inhibition is on record?
Its inhibition is 58%.

For COc1ccc(-c2cc(C(=O)c3cc(OC)c(OC)c(OC)c3)c(N)s2)cc1, which inhibition is on record?
The inhibition was 64%.

Which inhibition does the source give for COc1cc(C(=O)c2c(N)sc(-c3ccccc3)c2C)cc(OC)c1OC here?
Its inhibition is 37%.

Which inhibition does the source give for COc1cc(C(=O)c2cc(-c3ccc(Cl)cc3)sc2N)cc(OC)c1OC here?
Its inhibition is 68%.

How did the inhibition turn out when COc1cc(C(=O)c2cc(-c3ccc(F)cc3)sc2N)cc(OC)c1OC was run?
Its inhibition is 82%.

Source: ChEMBL document CHEMBL1138047, “Synthesis and biological evaluation of 2-amino-3-(3',4',5'-trimethoxybenzoyl)-5-aryl thiophenes as a new class of potent antitubulin agents” (J Med Chem, 2006)
